Tests used:
Assay type in all cases: functional
[1] = system: K562; test: Anticancer activity against human K562 cells after 48 hrs by SRB assay; conditions: K562, 48 h; for CC50: read-out: LC50 (the source's name)
Procedure, shortened: (§1)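 NCI five-dose screen. Cells in RPMI 1640 with 5% FBS and 2 mM L-glutamine, seeded at 5000–40,000 cells/well according to doubling time, then pre-incubated 24 h at 37 °C in 5% CO2. Drugs dissolved in DMSO, five concentrations by 10-fold or 1/2-log dilution. Cells fixed with TCA, SRB-stained, A515 read. IC50 solved from [(Ti−Tz)/(C−Tz)]×100 = 50.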

[2] = system: SF-268; test: Anticancer activity against human SF268 cells after 48 hrs by SRB assay; conditions: SF-268, 48 h; for CC50: read-out: LC50 (the source's name)
[3] = system: IGROV-1; test: Anticancer activity against human IGROV1 cells after 48 hrs by SRB assay; conditions: IGROV-1, 48 h; for CC50: read-out: LC50 (the source's name); procedure, shortened: as §1
[4] = system: NCI-H23; test: Anticancer activity against human NCI-H23 cells after 48 hrs by SRB assay; conditions: NCI-H23, 48 h
[5] = system: NCI-H226; test: Anticancer activity against human NCI-H226 cells after 48 hrs by SRB assay; conditions: NCI-H226, 48 h
[6] = system: SK-MEL-5; test: Anticancer activity against human SK-MEL-5 cells after 48 hrs by SRB assay; conditions: SK-MEL-5, 48 h; for CC50: read-out: LC50 (the source's name)
[7] = system: RXF 393; test: Anticancer activity against human RXF393 cells after 48 hrs by SRB assay; conditions: RXF 393, 48 h; for CC50: read-out: LC50 (the source's name)
[8] = system: HL-60(TB); test: Anticancer activity against human HL-60(TB) cells after 48 hrs by SRB assay; conditions: HL-60, 48 h
Procedure, shortened: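 NCI-60 five-dose screen. Cells grown in RPMI 1640 with 5% FBS and 2 mM L-glutamine, seeded at 5000–40,000 cells/well, and held 24 h at 37 °C and 5% CO₂ before drug. DMSO stocks were diluted into five concentrations (10-fold or ½-log steps). Settled suspension cells were fixed with cold TCA, SRB-stained, and read at 515 nm. […] was taken where [(Ti−Tz)/(C−Tz)]×100 = 50.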

[9] = system: MDA-MB-435; test: Anticancer activity against human MDA-MB-435 cells after 48 hrs by SRB assay; conditions: MDA-MB-435, 48 h; for CC50: read-out: LC50 (the source's name); procedure, shortened: as §1
[10] = system: NCI-H322M; test: Anticancer activity against human NCI-H322M cells after 48 hrs by SRB assay; conditions: for CC50: read-out: LC50 (the source's name)
[11] = system: SNB-19; test: Anticancer activity against human SNB19 cells after 48 hrs by SRB assay; conditions: SNB-19, 48 h; for CC50: read-out: LC50 (the source's name)
[12] = system: PC-3; test: Anticancer activity against human PC3 cells after 48 hrs by SRB assay; conditions: PC-3, 48 h; for CC50: read-out: LC50 (the source's name)
[13] = system: M14; test: Anticancer activity against human M14 cells after 48 hrs by SRB assay; conditions: M14, 48 h; for CC50: read-out: LC50 (the source's name); procedure, shortened: as §1
[14] = system: SK-MEL-2; test: Anticancer activity against human SK-MEL-2 cells after 48 hrs by SRB assay; conditions: SK-MEL-2, 48 h; for CC50: read-out: LC50 (the source's name)
[15] = system: MDA-MB-231; test: Anticancer activity against human MDA-MB-231 cells after 48 hrs by SRB assay; conditions: MDA-MB-231, 48 h; for CC50: read-out: LC50 (the source's name); procedure, shortened: as §1
[16] = system: OVCAR-4; test: Anticancer activity against human OVCAR4 cells after 48 hrs by SRB assay; conditions: OVCAR-4, 48 h
[17] = system: MOLT-4; test: Anticancer activity against human MOLT4 cells after 48 hrs by SRB assay; conditions: MOLT-4, 48 h; for CC50: read-out: LC50 (the source's name)
[18] = system: HT-29; test: Anticancer activity against human HT-29 cells after 48 hrs by SRB assay; conditions: HT-29, 48 h; for CC50: read-out: LC50 (the source's name); procedure, shortened: as §1
[19] = system: CCRF-CEM; test: Anticancer activity against human CCRF-CEM cells after 48 hrs by SRB assay; conditions: for CC50: read-out: LC50 (the source's name); procedure, shortened: as §1
[20] = system: HCT-15; test: Anticancer activity against human HCT15 cells after 48 hrs by SRB assay; conditions: HCT-15, 48 h; for CC50: read-out: LC50 (the source's name); procedure, shortened: as §1
[21] = system: UACC-62; test: Anticancer activity against human UACC62 cells after 48 hrs by SRB assay; conditions: UACC-62, 48 h; for CC50: read-out: LC50 (the source's name)
Procedure, shortened: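 NCI-60 five-dose mode: cells in RPMI 1640 with 5% FBS and 2 mM glutamine, plated at 5000–40,000 cells/well, and preincubated 24 h, with time-zero plates TCA-fixed. Drug given at five concentrations (10-fold or ½-log serial dilutions). Cold TCA fixation 60 min at 4 °C, SRB stain, Tris solubilization, A515. IC50 taken where [(Ti−Tz)/(C−Tz)]×100 = 50.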

[22] = system: OVCAR-5; test: Anticancer activity against human OVCAR5 cells after 48 hrs by SRB assay; conditions: OVCAR-5, 48 h
[23] = system: KM12; test: Anticancer activity against human KM12 cells after 48 hrs by SRB assay; conditions: KM12, 48 h; for CC50: read-out: LC50 (the source's name); procedure, shortened: as §1
[24] = system: EKVX; test: Anticancer activity against human EKVX cells after 48 hrs by SRB assay; procedure, shortened: as §1
[25] = system: NCI-H460; test: Anticancer activity against human NCI-H460 cells after 48 hrs by SRB assay; conditions: NCI-H460, 48 h
[26] = system: SF-539; test: Anticancer activity against human SF539 cells after 48 hrs by SRB assay; conditions: SF-539, 48 h; for CC50: read-out: LC50 (the source's name)
[27] = system: MDA-MB-468; test: Anticancer activity against human MDA-MB-468 cells after 48 hrs by SRB assay; conditions: MDA-MB-468, 48 h; for CC50: read-out: LC50 (the source's name)
[28] = read-out: LC50 (the source's name)

COc1cccc(-c2nc3sccn3c2-c2ccnc(NCCNC(=O)Nc3cccc(C(F)(F)F)c3)n2)c1
GI50 [1]: 3.48 µM | TGI [1]: > 100 µM | CC50 [1]: > 100 µM | GI50 [2]: 4.59 µM | TGI [2]: 43.4 µM | CC50 [2]: > 100 µM | GI50 [3]: 3.32 µM | TGI [3]: 21.8 µM | CC50 [3]: > 100 µM | GI50 [4]: 3.42 µM | LC50 (50% lethal concentration) [4]: > 100 µM | TGI [4]: 76.9 µM | GI50 [5]: 4.58 µM | LC50 (concentration killing 50% of tumour cells) [5]: > 100 µM | TGI [5]: 68.6 µM | GI50 [6]: 4.27 µM | TGI [6]: 15.9 µM | CC50 [6]: 40.6 µM | GI50 [7]: 1.77 µM | TGI [7]: 3.65 µM | CC50 [7]: 7.49 µM | GI50 [8]: 2.92 µM | LC50 [8]: > 100 µM | TGI [8]: 7.43 µM | GI50 [9]: 2.95 µM | TGI [9]: 12.3 µM | CC50 [9]: > 100 µM | GI50 [10]: 7.23 µM | TGI [10]: > 100 µM | CC50 [10]: > 100 µM | GI50 [11]: 7.77 µM | TGI [11]: > 100 µM | CC50 [11]: > 100 µM | GI50 [12]: 2.47 µM | TGI [12]: 11.9 µM | CC50 [12]: > 100 µM | GI50 [13]: 2.96 µM | TGI [13]: 8.48 µM | CC50 [13]: 29.2 µM | GI50 [14]: 2.03 µM | TGI [14]: 4.46 µM | CC50 [14]: 9.78 µM | GI50 [15]: 3.47 µM | TGI [15]: 12 µM | CC50 [15]: > 100 µM | GI50 [16]: 3.78 µM | TGI [16]: 34.1 µM | CC50 [16, 28]: > 100 µM | GI50 [17]: 3.27 µM | TGI [17]: 9.94 µM | CC50 [17]: > 100 µM | GI50 [18]: 3.33 µM | TGI [18]: 14 µM | CC50 [18]: > 100 µM | GI50 [19]: 8.43 µM | TGI [19]: > 100 µM | CC50 [19]: > 100 µM | GI50 [20]: 3.05 µM | TGI [20]: 16.4 µM | CC50 [20]: > 100 µM | GI50 [21]: 2.55 µM | TGI [21]: 7.48 µM | CC50 [21]: 27.7 µM | GI50 [22]: 6.37 µM | TGI [22]: 52.2 µM | CC50 [22, 28]: > 100 µM | GI50 [23]: 3.36 µM | TGI [23]: 10.1 µM | CC50 [23]: 39.3 µM | GI50 [24]: 3.55 µM | LC50 [24]: > 100 µM | TGI [24]: 59.6 µM | GI50 [25]: 2.94 µM | LC50 [25]: > 100 µM | TGI [25]: 14.4 µM | GI50 [26]: 3.83 µM | TGI [26]: 17.1 µM | CC50 [26]: 56.5 µM | GI50 [27]: 2.63 µM | TGI [27]: 10.4 µM | CC50 [27]: > 100 µM

O=C(NCCNc1nccc(-c2c(-c3cccc(O)c3)nc3sccn23)n1)c1ccccc1O
GI50 [1]: 6.06 µM | TGI [1]: > 100 µM | CC50 [1]: > 100 µM | GI50 [2]: 3.59 µM | TGI [2]: 24.9 µM | CC50 [2]: > 100 µM | GI50 [3]: 17.4 µM | TGI [3]: 92.9 µM | CC50 [3]: > 100 µM | GI50 [4]: 11.5 µM | LC50 (50% lethal concentration) [4]: > 100 µM | TGI [4]: 67.7 µM | GI50 [5]: 4.61 µM | LC50 (concentration killing 50% of tumour cells) [5]: > 100 µM | TGI [5]: 29.6 µM | GI50 [6]: 4.57 µM | TGI [6]: 53.3 µM | CC50 [6]: > 100 µM | GI50 [7]: 3.19 µM | TGI [7]: 21.2 µM | CC50 [7]: > 100 µM | GI50 [8]: 4.95 µM | LC50 [8]: > 100 µM | TGI [8]: > 100 µM | GI50 [9]: 1.22 µM | TGI [9]: 3.54 µM | CC50 [9]: 10.6 µM | GI50 [10]: 4.6 µM | TGI [10]: 18.5 µM | CC50 [10]: 66.6 µM | GI50 [11]: 5.02 µM | TGI [11]: > 100 µM | CC50 [11]: > 100 µM | GI50 [12]: 5.15 µM | TGI [12]: 77.6 µM | CC50 [12]: > 100 µM | GI50 [13]: 0.683 µM | TGI [13]: 39 µM | CC50 [13]: > 100 µM | GI50 [14]: 0.651 µM | TGI [14]: 15.9 µM | CC50 [14]: > 100 µM | GI50 [15]: 2.63 µM | TGI [15]: 62.3 µM | CC50 [15]: > 100 µM | GI50 [17]: 2.97 µM | TGI [17]: 21.7 µM | CC50 [17]: > 100 µM | GI50 [18]: 4.22 µM | TGI [18]: 15.3 µM | CC50 [18]: 40.8 µM | GI50 [19]: 3.43 µM | TGI [19]: > 100 µM | CC50 [19]: > 100 µM | GI50 [20]: 3.83 µM | TGI [20]: 24.5 µM | CC50 [20]: > 100 µM | GI50 [21]: 8.32 µM | TGI [21]: 96.9 µM | CC50 [21]: > 100 µM | GI50 [23]: 6.38 µM | TGI [23]: 27.3 µM | CC50 [23]: > 100 µM | GI50 [24]: 7.81 µM | LC50 [24]: > 100 µM | TGI [24]: 39.1 µM | GI50 [25]: 7.88 µM | LC50 [25]: > 100 µM | TGI [25]: 31 µM | GI50 [26]: 11.9 µM | TGI [26]: > 100 µM | CC50 [26]: > 100 µM | GI50 [27]: 2.3 µM | TGI [27]: 18.2 µM | CC50 [27]: > 100 µM

From ChEMBL document CHEMBL1914423, “New imidazo[2,1-b]thiazole derivatives: synthesis, in vitro anticancer evaluation, and in silico studies” (Eur J Med Chem, 2011)
